Source: ChEMBL document CHEMBL1140765, “Synthesis and biological evaluation of 2-trifluoromethyl/sulfonamido-5,6-diaryl substituted imidazo[2,1-b]-1,3,4-thiadiazoles: a novel class of cyclooxygenase-2 inhibitors” (Bioorg Med Chem, 2008)

Legend:
[1] = biological target: T1, Prostaglandin G/H synthase 1 (Ovis aries) (UniProt P05979); assay: Inhibition of ovine COX1 at 10 uM
T1 sequence (whole entry): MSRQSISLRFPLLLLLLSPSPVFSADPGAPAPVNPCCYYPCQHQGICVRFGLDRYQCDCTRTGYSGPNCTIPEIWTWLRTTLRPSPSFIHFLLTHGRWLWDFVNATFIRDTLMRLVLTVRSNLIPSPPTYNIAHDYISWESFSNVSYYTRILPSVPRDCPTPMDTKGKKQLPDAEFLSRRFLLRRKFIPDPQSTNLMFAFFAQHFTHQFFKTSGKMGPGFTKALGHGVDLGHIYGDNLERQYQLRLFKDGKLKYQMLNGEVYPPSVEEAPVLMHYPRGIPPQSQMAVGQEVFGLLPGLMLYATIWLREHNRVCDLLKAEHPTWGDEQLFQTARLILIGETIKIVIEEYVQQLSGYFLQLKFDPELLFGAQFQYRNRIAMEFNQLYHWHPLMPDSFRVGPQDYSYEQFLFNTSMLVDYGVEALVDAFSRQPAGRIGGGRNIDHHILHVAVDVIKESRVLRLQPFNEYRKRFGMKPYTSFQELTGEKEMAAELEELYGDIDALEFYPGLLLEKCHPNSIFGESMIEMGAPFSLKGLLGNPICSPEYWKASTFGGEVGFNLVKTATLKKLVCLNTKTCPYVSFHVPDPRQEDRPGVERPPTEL
Procedure, shortened: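 Ovine COX-1 activity was measured with a colorimetric inhibitor assay kit that reads the enzyme's peroxidase component. Oxidized TMPD was monitored at 590 nm during reduction of PGG2 to PGH2. Runs were done in duplicate.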

Rattus norvegicus [2] = assay: Antiinflammatory activity in Albino rat assessed as reduction of carrageenan-induced paw edema volume at 10 mg/kg, po after 2 hrs; format: functional; set-up: scale not given: the % may be the effect or the level left
Procedure, shortened: (§1)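 Male albino rats, six per group, were dosed orally. One hour later they received a subplantar injection of 0.05 mL of 1% carrageenan in 0.9% sterile solution into the left hind paw. Paw volume was read by digital plethysmometer at 0, 2 and 4 h. Percent reduction was calculated as (1 − treated/vehicle control edema volume) × 100, and values are given as mean ± SE.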

Rattus norvegicus [3] = assay: Antiinflammatory activity in Albino rat assessed as reduction of carrageenan-induced paw edema volume at 10 mg/kg, po after 4 hrs; format: functional; set-up: scale not given: the % may be the effect or the level left; procedure, shortened: as §1
[4] = biological target: T2, Prostaglandin G/H synthase 1 (Ovis aries, UniProt P05979); assay: Inhibition of ovine COX1
T2 sequence (P05979 whole entry): T1 sequence (whole entry)
Procedure, shortened: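 Ovine enzyme, colorimetric kit assay read through the peroxidase component: oxidised TMPD appearing during PGG2 to PGH2 reduction monitored at 590 nm; values reported as IC50 in µM, duplicate experiments.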

| Structure (SMILES) | inhibition [1] [%] | Activity (Rattus norvegicus [2]) [%] | Activity (Rattus norvegicus [3]) [%] | IC50 [4] [µM] |
| --- | --- | --- | --- | --- |
| COc1ccc(-c2nc3sc(C(F)(F)F)nn3c2-c2ccc(OC)cc2)cc1 | 15.5 | 38.03 | 48.78 |  |
| COc1ccc(-c2c(-c3ccccc3)nc3sc(C(F)(F)F)nn23)cc1 | 30.6 | 29.62 | 42.32 |  |
| CS(=O)(=O)c1ccc(-c2nc3sc(C(F)(F)F)nn3c2-c2ccccc2)cc1 | 8.6 | 46.73 | 70.09 | > 50 |
| COc1ccc(-c2c(-c3ccc(F)cc3)nc3sc(S(N)(=O)=O)nn23)cc1 | 12.9 | 43.49 | 51.72 |  |
| COc1ccc(-c2nc3sc(S(N)(=O)=O)nn3c2-c2ccc(OC)cc2)cc1 | 28.1 | 24.68 | 37.05 |  |
| COc1ccc(-c2c(-c3ccc(SC)cc3)nc3sc(C(F)(F)F)nn23)cc1 | 10.5 | 42.38 | 66.16 |  |
| Cc1ccc(-c2cc(C(F)(F)F)nn2-c2ccc(S(N)(=O)=O)cc2)cc1 [CELECOXIB] |  | 48.31 | 64.83 |  |
| COc1ccc(-c2c(-c3ccc(S(C)(=O)=O)cc3)nc3sc(S(N)(=O)=O)nn23)cc1 | 13.3 | 54.28 | 61.29 | > 50 |
| CSc1ccc(-c2nc3sc(C(F)(F)F)nn3c2-c2ccccc2)cc1 | 14.2 | 37.64 | 54.16 |  |
